Data set [1] deals with T1, 17-beta-hydroxysteroid dehydrogenase type 1 (Homo sapiens) (UniProt P14061).
T1 sequence (whole entry): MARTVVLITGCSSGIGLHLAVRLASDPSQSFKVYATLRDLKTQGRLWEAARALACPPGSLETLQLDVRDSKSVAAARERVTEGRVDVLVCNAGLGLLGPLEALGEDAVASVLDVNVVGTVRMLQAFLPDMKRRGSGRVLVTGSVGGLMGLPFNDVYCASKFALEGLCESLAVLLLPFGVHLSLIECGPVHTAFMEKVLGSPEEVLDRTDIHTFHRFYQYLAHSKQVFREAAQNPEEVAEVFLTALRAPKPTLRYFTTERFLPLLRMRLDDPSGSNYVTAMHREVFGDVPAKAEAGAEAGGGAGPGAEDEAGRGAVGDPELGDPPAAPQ
Briefly: Inhibition of human placental cytosolic 17beta-HSD1 at 1 uM using [3H]-E1/E1 substrate and NADH after 10 mins by HPLC based radio-detection method. The method, boiled down:
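Enzyme from the cytosolic fraction of human placenta, incubated with radiolabelled estrone as substrate. Values are the mean of at least two independent experiments, each run in duplicate, with standard deviation under 15%.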

The target in data set [2] is T1, 17-beta-hydroxysteroid dehydrogenase type 1 (Homo sapiens). Briefly: Inhibition of 17beta-HSD1 in human T47D cells assessed as [3H]-E2 level at 200 nM after 48 hrs by HPLC based radio-detection method (reference value: 95.2%). It is filed as cell-based. More on the design: scale not given: the % may be the effect or the level left.
Data set [3] concerns the target T2, Steryl-sulfatase (Homo sapiens) (UniProt P08842).
T2 sequence (whole entry): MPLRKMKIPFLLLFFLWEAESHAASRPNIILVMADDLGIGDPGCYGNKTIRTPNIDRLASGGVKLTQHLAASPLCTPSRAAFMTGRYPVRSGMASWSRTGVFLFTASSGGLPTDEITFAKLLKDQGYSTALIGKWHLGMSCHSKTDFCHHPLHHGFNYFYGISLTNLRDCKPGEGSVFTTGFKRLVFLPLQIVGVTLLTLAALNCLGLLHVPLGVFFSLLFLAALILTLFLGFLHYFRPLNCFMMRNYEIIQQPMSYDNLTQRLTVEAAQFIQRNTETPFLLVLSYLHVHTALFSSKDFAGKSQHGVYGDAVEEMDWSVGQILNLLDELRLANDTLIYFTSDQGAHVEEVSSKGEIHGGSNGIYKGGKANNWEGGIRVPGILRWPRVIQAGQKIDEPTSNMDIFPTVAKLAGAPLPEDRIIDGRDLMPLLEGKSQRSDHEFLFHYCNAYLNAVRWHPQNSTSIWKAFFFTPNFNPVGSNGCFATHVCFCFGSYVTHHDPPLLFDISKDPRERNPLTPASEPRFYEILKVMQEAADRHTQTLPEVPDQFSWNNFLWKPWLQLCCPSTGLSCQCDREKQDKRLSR
Briefly: Inhibition of STS in human T47D cells assessed as [3H]-E1S level at 200 nM after 48 hrs by HPLC based radio-detection method. It is filed as cell-based. More on the design: scale not given: the % may be the effect or the level left.

The subject of data set [4] is T47D. Briefly: Antiproliferative activity against E1S/E1-stimulated human T47D cells assessed as cell viability at 50 to 200 nM measured after 7 days after MTT assay relative to control. It is filed as functional. For orientation: Tetrazolium dyes change colour on reduction, which living cells bring about.
Data set [5] deals with T3, 17beta-HSD2 (17-beta-hydroxysteroid dehydrogenase type 2) (Homo sapiens, UniProt P37059).
T3 sequence (P37059 whole entry): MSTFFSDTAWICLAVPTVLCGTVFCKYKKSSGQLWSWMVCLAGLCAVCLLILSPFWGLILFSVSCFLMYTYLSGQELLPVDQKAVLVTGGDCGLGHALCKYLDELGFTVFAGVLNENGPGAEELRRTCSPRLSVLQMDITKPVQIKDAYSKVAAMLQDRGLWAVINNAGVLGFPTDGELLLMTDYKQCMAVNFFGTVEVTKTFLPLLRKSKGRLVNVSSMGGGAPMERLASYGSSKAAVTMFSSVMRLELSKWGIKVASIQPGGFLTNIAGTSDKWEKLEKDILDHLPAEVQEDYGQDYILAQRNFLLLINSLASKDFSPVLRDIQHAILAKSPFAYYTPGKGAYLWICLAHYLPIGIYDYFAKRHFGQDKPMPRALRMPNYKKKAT
The data set is described as follows: Inhibition of human placental microsomal 17beta-HSD2 at 1 uM using [3H]-E2/E2 substrate and NAD+ after 20 mins by HPLC based radio-detection method. The settings on record: human placental microsomal 17beta-HSD2, probe [3H]-E2/E2.

In data set [6] the target is T1, 17-beta-hydroxysteroid dehydrogenase type 1 (Homo sapiens). The data set is described as follows: Inhibition of 17beta-HSD1 in human T47D cells assessed as [3H]-E1 level at 200 nM after 48 hrs by HPLC based radio-detection method (reference value: 0.9%). More on the design: scale not given: the % may be the effect or the level left. The class given is cell-based.

The target is the same in data set [7]. The data set is described as follows: Inhibition of 17beta-HSD1 in human T47D cells at 1 uM preincubated for 1 hr followed by addition of [3H]-E1/E1 as substrate measured after 30 mins by HPLC based radio-detection method. It is filed as cell-based.
Data set [8] has as its target T4, 17-beta-hydroxysteroid dehydrogenase type 1 (Homo sapiens, UniProt P14061).
T4 sequence (P14061 whole entry): T1 sequence (whole entry)
The data set is described as follows: Inhibition of human placental cytosolic 17beta-HSD1 using [3H]-E1/E1 substrate and NADH after 10 mins by HPLC based radio-detection method. The method, boiled down: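 Cell-free assay with the cytosolic fraction of human placenta as the 17β-HSD1 source and radiolabeled E1 as substrate, with test compound present.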

For data set [9], the target named is T1, 17-beta-hydroxysteroid dehydrogenase type 1 (Homo sapiens). Briefly: Inhibition of 17beta-HSD1 in human T47D cells assessed as [3H]-E2 level at 400 nM after 48 hrs by HPLC based radio-detection method (reference value: 95.2%). It is filed as cell-based. More on the design: scale not given: the % may be the effect or the level left.
The target of data set [10] is T5, Steryl-sulfatase (Homo sapiens, UniProt P08842).
T5 sequence (P08842 whole entry): T2 sequence (whole entry)
Briefly: Inhibition of STS in human T47D cells preincubated for 1 hr followed by addition of [3H]-E1S/E1S as substrate measured after 24 hrs by HPLC based radio-detection method. The class given is cell-based.

Data set [11] in a line: Stability of the compound in Tris-HCl buffer at pH 7.2 after 30 mins. The class given is physicochemical. The settings on record: pH 7.2, 0.5 h. In short, it runs like this:
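Compound incubated in 20 mM Tris-HCl buffer, pH 7.2, at 37 °C for 30 min. Remaining parent compound was measured, with sulfamate cleavage to the phenolic OH product monitored.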

For the next data set, the system named is HEK293. The data set is described as follows: Cytotoxicity against HEK293 cells assessed as reduction in cell viability at 0.1 to 1 uM after 48 hrs by MTT assay. It is filed as cell-based. Particulars: human, hek293, 48 h.
The subject of data set [12] is T47D. Briefly: Antiproliferative activity against E1S/E1-stimulated human T47D cells assessed as reduction in cell viability measured after 7 days after MTT assay. The class given is functional, cell-based.
The subject of data set [13] is T47D. Briefly: Antiproliferative activity against E2-stimulated human T47D cells assessed as reduction in cell viability at 400 nM measured after 7 days after MTT assay. The class given is functional, cell-based.
For data set [14], the target named is T1, 17-beta-hydroxysteroid dehydrogenase type 1 (Homo sapiens). The data set is described as follows: Inhibition of 17beta-HSD1 in human T47D cells assessed as [3H]-E1 level at 400 nM after 48 hrs by HPLC based radio-detection method (reference value: 0.9%). The class given is cell-based. More on the design: scale not given: the % may be the effect or the level left.

For data set [15], the target named is T5, Steryl-sulfatase. The data set is described as follows: Inhibition of human placental microsomal STS assessed as formation of E1 preincubated for 30 mins followed by addition of E1S as substrate measured after 20 mins by ELISA. In short, it runs like this:
(§1)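 Human placental STS incubated with estrone sulfate (E1S) as substrate in the presence of inhibitor; estrone (E1) formed was quantified by ELISA.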
(In general: An ELISA detects its analyte on a solid surface through an enzyme-linked reagent.)

For data set [16], the target named is T5, Steryl-sulfatase. The data set is described as follows: Irreversible inhibition of STS in human T47D cells preincubated for 2 hrs followed by compound washout and addition of [3H]-E1S/E1S as substrate measured after 24 hrs by HPLC based radio-detection method. It is filed as cell-based.
Data set [17] addresses T2, Steryl-sulfatase (Homo sapiens). Briefly: Inhibition of STS in human T47D cells assessed as [3H]-E1S level at 400 nM after 48 hrs by HPLC based radio-detection method (reference value: 3.9%). It is filed as cell-based. More on the design: scale not given: the % may be the effect or the level left.
For data set [18], the system named is T47D. The data set is described as follows: Cytotoxicity against human T47D cells assessed as reduction in cell viability at 400 nM after 7 days by MTT assay. The class given is cell-based. Particulars: 168 h, 0.4 µM.
In data set [19] the target is T6, 17-beta-hydroxysteroid dehydrogenase type 2 (Homo sapiens, UniProt P37059).
T6 sequence (P37059 whole entry): T3 sequence (P37059 whole entry)
The data set is described as follows: Inhibition of human placental microsomal 17beta-HSD2 using [3H]-E2/E2 substrate and NAD+ after 20 mins by HPLC based radio-detection method.

The target in data set [20] is T4, 17-beta-hydroxysteroid dehydrogenase type 1. The data set is described as follows: Inhibition of 17beta-HSD1 in human T47D cells preincubated for 1 hr followed by addition of [3H]-E1/E1 as substrate measured after 30 mins by HPLC based radio-detection method. The class given is cell-based.
Data set [21] is described as follows: Selectivity factor, ratio of IC50 for human placental microsomal 17beta-HSD2 cells to IC50 for human placental cytosolic 17beta-HSD1.
Data set [22] deals with T1, 17-beta-hydroxysteroid dehydrogenase type 1 (Homo sapiens). Briefly: Irreversible inhibition of 17beta-HSD1 in human T47D cells at 50 nM preincubated for 2 hrs followed by compound washout and addition of […] as substrate measured after 24 hrs by HPLC based radio-detection method. The class given is cell-based.
Data set [23] has as its target T2, Steryl-sulfatase (Homo sapiens). The data set is described as follows: Inhibition of STS in human T47D cells at 1 uM preincubated for 1 hr followed by addition of [3H]-E1S/E1S as substrate measured after 24 hrs by HPLC based radio-detection method. It is filed as cell-based.
The target is the same in data set [24]. Briefly: Inhibition of human placental microsomal STS assessed as formation of E1 at 1 uM preincubated for 30 mins followed by addition of E1S as substrate measured after 20 mins by ELISA. The method, boiled down:
as §1

For data set [25] the target is unchanged. Briefly: Irreversible inhibition of STS in human T47D cells at 1 uM preincubated for 2 hrs followed by compound washout and addition of [3H]-E1S/E1S as substrate measured after 24 hrs by HPLC based radio-detection method. It is filed as cell-based.

The source made the active and inactive calls. The calls are words filed in the database; no cut-off is given here.

Usually inhibition stands for the drop in the measured response relative to a control, in per cent. As a reminder, the IC50 is the midpoint of a concentration-inhibition curve.

Take `NS(=O)(=O)Oc1ccc2c3c(c(=O)oc2c1)CCCCC3` [IROSUSTAT]: the figures for the inhibition in data set [1] and in [7] were under 10% and under 5%, respectively. Besides, the Activity was 49.2% in data set [2], 50% in data set [3], 200% in the data set with T47D [4] and 0.8% in data set [6]. This compound also came in with an inhibition at 20 min, 1 µM in data set [5] of under 10%.

For `NS(=O)(=O)Oc1ccc(-c2ccc(C(=O)c3c(F)ccc(O)c3F)s2)cc1Cl`, the IC50 in [8] stood at 1.1 nM; at Steryl-sulfatase [10], 15.6 nM; at Steryl-sulfatase [15], 143 nM; against Steryl-sulfatase [16], 16.4 nM; in data set [19], 36.1 nM; in [20] it was 22.2 nM. The Activity in [9] is 1.1%; with HEK293 it was “Non-Toxic”; in the data set on T47D [12], “Dose-dependent effect”; in data set [14], 48.9%; in data set [17], 50%; in the data set on T47D [18], “Non-Toxic”. Also, in [11], the Stability result is “Stable”. Further, the outcome with T47D [13] was inactive. Moreover, the “Ratio IC50” value in [21] was determined as 33. Besides, the inhibition entry in [22] is “inactive”.

Consider `O=C(c1ccc(-c2ccc(O)cc2)s1)c1c(F)ccc(O)c1F`, for which the IC50 in [8] was determined as 3.1 nM; in [20], 7.9 nM. Also, the Activity in data set [2] came out at 7.9%; in [3] it was 3.5%; in the data set with T47D [4], 150%; in data set [6], 88.4%. The results for the inhibition in data set [23], in data set [24] and in data set [25] were under 5%, under 10% and under 5%, respectively. Besides, the “Ratio IC50” value in [21] worked out at 23.1.
